Assay [1] concerns MCF7. The assay can be described thus: Induction of apoptosis in human MCF7 cells assessed as DNA fragmentation at 4 uM after 24 hrs using ethidium bromide staining by agarose gel electrophoresis. The class given is functional, cell-based. The procedure, abridged: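 1.5×10⁶ MCF-7 cells in 60 mm dishes were treated for 24 h and lysed in 10 mM Tris-HCl pH 7.5, 10 mM EDTA, 0.5% Triton X-100. The supernatant was digested with RNase A and proteinase K for 2 h at 37 °C. DNA was isolated by phenol–chloroform extraction and ethanol precipitation, run on 1% agarose with a 100 bp marker, and stained with ethidium bromide under UV.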

Assay [2] concerns MCF7. Briefly: Induction of apoptosis in human MCF7 cells assessed as increase of caspase 8 activation at 2 uM after 1 hr by […] method. Format: functional, cell-based. The procedure, abridged: (§1)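 Colorimetric caspase-8 kit on lysates of treated MCF-7 cells. The IETD-pNA substrate was incubated with cell lysate at 37 °C for 1 h, and absorbance was read at 405 nm. Untreated cells served as the control.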

For assay [3], the system named is MCF7. Briefly: Cell cycle arrest in human MCF7 cells assessed as accumulation at G0 phase after 24 hrs using propidium iodide staining by flow cytometry. Format: functional, cell-based. The method, boiled down: (§2)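 MCF-7 cells were grown in DMEM with 10% fetal calf serum, penicillin and streptomycin, at 37 °C in 5% CO2. They were treated for 24 h at 2 and 4 µM, with DMSO-treated cells as controls. Cells were trypsinised, fixed in ice-cold 70% ethanol at 4 °C for 30 min, and RNaseA-treated at 37 °C for 30 min. Phases were read by flow cytometry.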
A general note: Flow cytometry measures light scatter and fluorescence of single cells or particles in a stream.

Assay [4] relates to MCF7. The assay can be described thus: Increase of cytosolic cytochrome c level in human MCF7 cells at 2 uM after 24 hrs by Western blot analysis. Format: functional, cell-based. The procedure, abridged: (§3)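 MCF-7 cells were grown in DMEM with 10% FCS and penicillin/streptomycin at 37 °C in 5% CO2, then treated for 24 h. Cells were lysed in ice-cold RIPA buffer with protease inhibitors and NaF. Protein was measured by Bradford assay, and 30 µg per lane was run on 12% SDS-PAGE and transferred to PVDF. Antibody steps: primary at 4 °C overnight, HRP secondary 1:2000, chemiluminescent detection.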

Assay [5] deals with MCF7. Briefly: Cell cycle arrest in human MCF7 cells assessed as accumulation at G2/M phase at 4 uM after 24 hrs using propidium iodide staining by flow cytometry. Format: functional. The method, boiled down:
as §2

Assay [6] has as its system MCF7. Briefly: Induction of apoptosis in human MCF7 cells assessed as increase of caspase 9 activation at 2 to 4 uM after 1 hr by fluorimetry based assay in presence of caspase 9 inhibitor LEHD-CHO. The class given is functional, cell-based.
In assay [7] the test system is MCF7. The assay can be described thus: Cell cycle arrest in human MCF7 cells assessed as accumulation at G2/M phase at 2 uM after 24 hrs using propidium iodide staining by flow cytometry. The class given is functional. The procedure, abridged:
as §2

The subject of assay [8] is MCF7. The assay can be described thus: Cell cycle arrest in human MCF7 cells assessed as accumulation at G0 phase at 4 uM after 24 hrs using propidium iodide staining by flow cytometry. Format: functional. The method, boiled down: as §2
In assay [9] the test system is MCF7. Briefly: Cell cycle arrest in human MCF7 cells assessed as accumulation at G1 phase at 4 uM after 24 hrs using propidium iodide staining by flow cytometry. The class given is functional. The procedure, abridged:
as §2

Assay [10] has as its system Nucleic Acid. Briefly: Inhibition of Escherichia coli pBR322 DNA cleavage at 16 uM after 16 hrs by RED100-restriction endonuclease digestion assay. The class given is nucleic-acid assay. The method, boiled down: (§4)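 pBR322 DNA was preincubated with compound at final 2, 4, 8, 16 and 32 µM for 16 h at 37 °C. BamHI (10 U/µl) in BamHI buffer was then added for 2 h at 37 °C. Products were separated on agarose in 0.5× Tris–acetate EDTA at 80 V for 1 h and stained with ethidium bromide. Cut and uncut DNA served as controls.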

The test system of assay [11] is MCF7. Briefly: Cell cycle arrest in human MCF7 cells assessed as accumulation at G0 phase at 2 uM after 24 hrs using propidium iodide staining by flow cytometry. Format: functional. The procedure, abridged:
as §2

The test system of assay [12] is MCF7. The assay can be described thus: Induction of apoptosis in human MCF7 cells assessed as increase of caspase 9 activation at 4 uM after 1 hr by fluorimetry based assay. The class given is functional, cell-based.
Assay [13] relates to MCF7. Briefly: Cell cycle arrest in human MCF7 cells assessed as accumulation at S phase at 2 uM after 24 hrs using propidium iodide staining by flow cytometry. The class given is functional. The procedure, abridged:
as §2

The test system of assay [14] is MCF7. Briefly: Induction of apoptosis in human MCF7 cells assessed as increase of caspase 9 activation at 2 uM after 1 hr by fluorimetry based assay. The class given is functional, cell-based.
In assay [15] the test system is MCF7. Briefly: Increase of PARP cleavage in human MCF7 cells at 2 uM after 24 hrs by Western blot analysis. The class given is functional, cell-based. The method, boiled down: as §3
The test system of assay [16] is MCF7. Briefly: Induction of apoptosis in human MCF7 cells assessed as increase of caspase 8 activation at 4 uM after 1 hr by […] method. The class given is functional, cell-based. The method, boiled down:
as §1

Assay [17] has as its system MCF7. Briefly: Decrease of cyclin D1 level in human MCF7 cells at 2 uM after 24 hrs by Western blot analysis. The class given is functional, cell-based. The procedure, abridged: (§5)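 MCF-7 cells were treated at 2 or 4 µM for 24 h, then lysed in ice-cold RIPA buffer with protease inhibitors and NaF. Protein was quantified by Bradford. Thirty µg per lane was run on 12% SDS-PAGE and transferred to PVDF. Membranes were blocked 2 h, given primary antibody overnight at 4 °C, then HRP secondary (1:2000) for 1 h. Bands were detected by chemiluminescence.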
On the technique in general: In western blotting, separated proteins are transferred to a membrane and probed.

The subject of assay [18] is MCF7. Briefly: Induction of p53 expression in human MCF7 cells. The class given is functional, cell-based.
Assay [19] deals with MCF7. Briefly: Increase of cytosolic cytochrome c level in human MCF7 cells at 4 uM after 24 hrs by Western blot analysis. Format: functional, cell-based. The procedure, abridged:
as §3

The subject of assay [20] is MCF7. Briefly: Cell cycle arrest in human MCF7 cells assessed as accumulation at S phase at 4 uM after 24 hrs using propidium iodide staining by flow cytometry. Format: functional. The method, boiled down: as §2
The subject of assay [21] is Nucleic Acid. The assay can be described thus: Inhibition of Escherichia coli pBR322 DNA cleavage after 16 hrs by RED100-restriction endonuclease digestion assay. The class given is nucleic-acid assay. The method, boiled down:
as §4

Assay [22] concerns MCF7. Briefly: Decrease of cyclin D1 level in human MCF7 cells at 4 uM after 24 hrs by Western blot analysis. The class given is functional, cell-based. The procedure, abridged: as §5
Assay [23] concerns MCF7. Briefly: Cytotoxicity against human MCF7 cells at 4 uM after 24 hrs by MTT assay relative to control. The class given is functional, cell-based. The procedure, abridged:
(§6)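 MCF-7 cells were seeded at 10,000 cells/well in DMEM with 10% fetal calf serum. They were exposed to 0.5, 1, 2 and 4 µM for 24 h. MTT reduction to formazan was read at 570 nm, with untreated controls taken as 100% viability. DMSO-treated cells served as an additional control.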

The subject of assay [24] is MCF7. Briefly: Increase of PARP cleavage in human MCF7 cells at 4 uM after 24 hrs by Western blot analysis. Format: functional, cell-based. The method, boiled down: as §3
The subject of assay [25] is MCF7. The assay can be described thus: Cytotoxicity against human MCF7 cells at 1 uM after 24 hrs by MTT assay relative to control. The class given is functional. The method, boiled down: as §6
(In general: Formazan colour is commonly taken as a measure of viable cells.)

Assay [26] deals with MCF7. The assay can be described thus: Cell cycle arrest in human MCF7 cells assessed as accumulation at G1 phase at 2 uM after 24 hrs using propidium iodide staining by flow cytometry. Format: functional. The procedure, abridged:
as §2

Assay [27] relates to MCF7. The assay can be described thus: Cytotoxicity against human MCF7 cells at 2 uM after 24 hrs by MTT assay relative to control. Format: functional. The procedure, abridged: as §6

Active and inactive are the calls of the source. The calls are words filed in the database; no cut-off is given here. Bounds are passed on as bounds.

As usually defined, the inhibition is the relative decrease from the control value, in per cent.

For the molecule `COc1cc2c(cc1OCCCCCOc1ccc(-c3cc4ccccc4c4ccccc34)cc1)N=C[C@@H]1CCCN1C2=O`, the result in the assay with MCF7 [1], with MCF7 [2], with MCF7 [4], with MCF7 [12], in the assay on MCF7 [14] and in the assay on MCF7 [15] was Active. In addition, the result in the assay on MCF7 [16], with MCF7 [17], in the assay with MCF7 [18], in the assay with MCF7 [19], in the assay with MCF7 [22] and with MCF7 [23] was Active. In the assay with MCF7 [24], the result was Active. The Activity entry with MCF7 [3] is “Dose-dependent effect”; with MCF7 [5], 2.46%; with MCF7 [7], 2.61%; with MCF7 [8], 22.71%; in the assay on MCF7 [9], 69.07%; in the assay with MCF7 [11] it was 13.08%. Also, the Activity was 7.76% in the assay on MCF7 [13], 4.86% in the assay on MCF7 [20], “<=50%” in the assay with MCF7 [25] and 75.84% in the assay with MCF7 [26]. Also, in the assay on MCF7 [6], the result was inactive. Moreover, the results for the inhibition in the assay with Nucleic Acid [10] and in the assay with Nucleic Acid [21] were 100% and “Dose-dependent effect”, respectively.

As for `COc1cc2c(cc1OCCCCOc1ccc(-c3cc4ccccc4c4ccccc34)cc1)N=C[C@@H]1CCCN1C2=O`, the outcome with MCF7 [1], in the assay with MCF7 [2], in the assay on MCF7 [4], in the assay on MCF7 [12], with MCF7 [15] and in the assay with MCF7 [16] was Active. Further, the result in the assay on MCF7 [18], in the assay on MCF7 [19], in the assay on MCF7 [23] and in the assay with MCF7 [24] was Active. For the same molecule, the Activity entry with MCF7 [3] was “Dose-dependent effect”; in the assay on MCF7 [5], 2.94%; in the assay on MCF7 [7], 4.25%; with MCF7 [8], 20.86%; in the assay with MCF7 [9], 70.3%; in the assay with MCF7 [11], 15.08%. The Activity in the assay with MCF7 [13] is on record as 12.45%; in the assay with MCF7 [20], 5.5%; in the assay with MCF7 [27], “<=50%”; in the assay on MCF7 [26] it was 66.31%. Further, the results for the inhibition in the assay on Nucleic Acid [10] and in the assay with Nucleic Acid [21] were 100% and “Dose-dependent effect”, respectively.

Consider `COc1cc2c(cc1O)N=C[C@@H]1CCCN1C2=O`, for which the result in the assay with MCF7 [4], in the assay on MCF7 [15], with MCF7 [16], in the assay on MCF7 [19] and in the assay on MCF7 [24] was Active. For the same molecule, the Activity with MCF7 [5] was found to be 3.5%; in the assay on MCF7 [7], 13.1%; with MCF7 [8], 8.07%; in the assay on MCF7 [9], 75.28%; in the assay with MCF7 [11], 3.19%; with MCF7 [13], 20.26%. The Activity is listed as 14.16% in the assay with MCF7 [20] and 65.98% in the assay with MCF7 [26].

(Values after ChEMBL document CHEMBL1165860, “Synthesis and potential cytotoxic activity of new phenanthrylphenol-pyrrolobenzodiazepines” (2010).)
